Results of several laboratories.
Compare with care: the assays were run in different laboratories.

For `CC(C)(C)NC(=O)N[C@H](C(=O)N1C[C@H]2[C@@H]([C@H]1C(=O)NC(CC1CCC1)C(=O)C(N)=O)C2(C)C)C(C)(C)C` (stereo partly drawn), the CC50 was greater than 100 µM (MDCK; cell growth or viability, neutral red; 48 h).
For `CC(N)C12CC3CC(CC(C3)C1)C2` (stereo not drawn), the CC50 was 62 µM (MDCK; cell growth or viability, MTT; 72 h).
The CC50 of `COc1ccc(C=NNC(=S)Nc2ccc(C#N)cc2)cc1` is reported as greater than 100 µg/mL (CRFK; cell growth or viability, MTS).
`O=C(CCCN1CCC(O)(c2ccc(Cl)cc2)CC1)c1ccc(Br)cc1` gave an IC50 of 41.2 µM (K562; cell growth or viability).
With `CC(C)[C@H](N)C(=O)N1CCC[C@H]1B(O)O` the viability was 98% (K562; cell growth or viability, ATP luminescence; 60 µM, 5 days).
`Nc1nc(O)c2ncn(COC(CO)CO)c2n1` has a CC50 of greater than 100 µM (CRFK; cell growth or viability, MTS).
For `CCC(CC)O[C@@H]1C=C(C(=O)O)C[C@H](N)[C@H]1NC(C)=O`, the CC50 was greater than 200 µM (MDCK; cell growth or viability, MTT; 72 h).
`N#Cc1ccc(NC(=S)NN)cc1` has a CC50 of 84.6 µg/mL (CRFK; cell growth or viability, MTS).
`CC[C@@]1(O)C(=O)OCc2c1cc1n(c2=O)Cc2cc3ccccc3nc2-1` has a Papp A→B of 27 ×10⁻⁶ cm/s (MDCK; Caco-2; 0.5 µM, 105 min, pH 7.4).
